Data reported in ChEMBL document CHEMBL1121509, “Metabolic N-hydroxylation. Use of substituent variation to modulate the in vitro bioactivation of 4-acetamidostilbenes” (J Med Chem, 1980).

Columns and labels:
Format in all cases: ADME
Details in all cases: microsomes
[1] = Compound was evaluated for the apparent kinetic constant (Km) for the microsomal oxidation (hydroxamic acid metabolite)
[2] = Compound was evaluated for the kinetic constant (Vmax) for the microsomal oxidation (hydroxamic acid metabolite)
[3] = Selectivity ratio of Vmax and Km for microsomal oxidation (hydroxamic acid metabolite)
Outline: (§1)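 V/K computed as Vmax/Km, an apparent first-order rate constant […], from Wilkinson-fitted kinetic constants of 10-min, 37 °C liver microsomal incubations with NADPH-generating system and paraoxon; metabolites quantified by TLC and dual-label (¹⁴C/³H) radiochemical assay.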

[4] = Compound was evaluated for the apparent kinetic constant (Km) for the microsomal oxidation (hydroxymethyl metabolite)
[5] = Compound was evaluated for the kinetic constant (Vmax) for the microsomal oxidation (hydroxymethyl metabolite); Values are pmol(1/mg of microsomal protein)min
[6] = Selectivity ratio of Vmax and Km for microsomal oxidation; outline: as §1
[7] = Compound was evaluated for the apparent kinetic constant (Km) for the microsomal oxidation (4'-hydroxy metabolite)
[8] = Compound was evaluated for the kinetic constant (Vmax) for the microsomal oxidation (4'-hydroxy metabolite); Values are pmol(1/mg of microsomal protein)min
[9] = Compound was evaluated for the kinetic constant (Vmax) for the microsomal oxidation (hydroxamic acid metabolite); Values are pmol(1/mg of microsomal protein)min; design: unit: pmol/min/mg protein
[10] = Selectivity ratio of Vmax and Km for microsomal oxidation (4'-hydroxy metabolite); outline: as §1
[11] = Compound was evaluated for the apparent kinetic constant (Km) for the microsomal oxidation (glycolamide metabolite)
[12] = Compound was evaluated for the kinetic constant (Vmax) for the microsomal oxidation (glycolamide metabolite); Values are pmol(1/mg of microsomal protein)min
[13] = Selectivity ratio of Vmax and Km for microsomal oxidation (glycolamide metabolite); outline: as §1
[14] = Compound was evaluated for the apparent kinetic constant (Km) for the microsomal oxidation (omega-1 hydroxy metabolite)
[15] = Selectivity ratio of Vmax and Km for microsomal oxidation (omega-1 hydroxy metabolite); outline: as §1
[16] = Compound was evaluated for the kinetic constant (Vmax) for the microsomal oxidation (omega-1 hydroxy metabolite); Values are pmol(1/mg of microsomal protein)min

Row | Compound | Km [1] [µM] | Ratio [3] | Ratio [6] | Vmax [9] | also measured
1 | CC(=O)Nc1ccc(/C=C/c2ccc(C)cc2)cc1 | 60 | 4.05 | – | – | Vmax [2]: 243
2 | CC(=O)Nc1ccc(/C=C/c2ccc(C(C)(C)C)cc2)cc1 | – | – | 12.54 | – | Km [4]: 90 µM; Vmax [5]: 1129
3 | CC(=O)Nc1ccc(/C=C/c2ccccc2)cc1 | 2800 | 0.99 | – | 2767 | Km [7]: 500 µM; Vmax [8]: 467; Ratio [10]: 0.93
4 | CC(=O)Nc1ccc(/C=C/c2ccc(Cl)cc2)cc1 | 3300 | 0.03 | – | 98 | Km [11]: 3500 µM; Vmax [12]: 17; Ratio [13]: 0.005
5 | CC(=O)Nc1ccc(/C=C/c2ccc(F)cc2)cc1 | 2900 | 0.03 | – | 88 | Km [11]: 3300 µM; Vmax [12]: 27; Ratio [13]: 0.008
6 | CC(=O)Nc1ccc(/C=C/c2ccc(C#N)cc2)cc1 | 310 | – | 2.18 | 677 | –
7 | CC(=O)Nc1ccc(/C=C/c2ccc(Br)cc2)cc1 | 1900 | – | 0.24 | 457 | –
8 | CCCCOc1ccc(/C=C/c2ccc(NC(C)=O)cc2)cc1 | 1200 | 0.28 | – | 330 | Km [14]: 1100 µM; Ratio [15]: 0.48; Vmax [16]: 530
